Bioassay records (PubChem)
Compounds with a hit are over-represented: about 2.9% of the library has one in this group of screens.
PKA inh – inhibitors of human PKA kinase activity, primary screen, biochemical, ATP-depletion luminescence, Kemptide substrate; PKA Kemptide phosphorylation, Kinase-Glo ATP luminescence; inhibition, % at 6 µM; hit rate 0.1% among 65,000; AID 524, 2006;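 active means inhibition above the screen-wide mean inhibition plus 3 SD, cut at about 21% in these data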
SF-1 act – activators of human SF-1, primary screen, cell-based, CHO-K1, Gal4-SF-1 LBD, luciferase luminescence | activation, % at 10 µM | hit rate 1.9% among 65,000 | CHO-K1 Gal4-SF-1 LBD luciferase reporter; % increase over DMSO SF-1-specific signal;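 active means activation above the mean activation of all tested compounds plus 3 SD, cut at about 50% in these data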
Target sequence (Q13285 whole entry, looked up, the tested form may be a part): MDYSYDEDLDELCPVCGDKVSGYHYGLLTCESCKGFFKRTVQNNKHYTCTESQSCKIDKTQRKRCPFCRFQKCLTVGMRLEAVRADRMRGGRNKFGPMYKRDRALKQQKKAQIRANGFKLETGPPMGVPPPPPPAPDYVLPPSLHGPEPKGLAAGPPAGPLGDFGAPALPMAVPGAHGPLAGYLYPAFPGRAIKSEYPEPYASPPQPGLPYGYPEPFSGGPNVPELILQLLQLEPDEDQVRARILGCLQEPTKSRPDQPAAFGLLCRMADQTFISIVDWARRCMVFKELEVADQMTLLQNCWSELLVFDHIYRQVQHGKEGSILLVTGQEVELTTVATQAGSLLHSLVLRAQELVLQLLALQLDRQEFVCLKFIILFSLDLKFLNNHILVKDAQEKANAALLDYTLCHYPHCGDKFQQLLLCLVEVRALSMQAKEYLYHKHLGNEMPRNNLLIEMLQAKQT
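Material: Gal4–SF-1 LBD one-hybrid luciferase reporter in CHO-K1 cells | Amount: 4,000 cells per well | Compound dosing: 10 µM single point, 1% DMSO | Schedule: 20 h compound treatment, 37 °C | Measured by: SteadyLite luciferase luminescence | Evaluation: Percent activation versus DMSO | Control set: DMSO-treated SF-1-transfected cells as negative, DMSO-treated mock-transfected cells lacking SF-1 as background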
RORA act – activators of orphan receptor RORA, primary screen, cell-based, luminescence; Nuclear receptor ROR-alpha (Homo sapiens), P35398; CHO-K1 Gal4-RORA LBD luciferase reporter; percent increase over mock-subtracted basal signal; activation, % at 10 µM; hit rate 1.5% among 65,000; AID 560, 2006;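 active means activation above the mean of all tested compounds plus 3 SD, cut at about 49% in these data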;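 further: 0% = DMSO-treated RORA cells and 100% = added signal equal to DMSO minus mock-transfected cells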
mHtt clearance – clearance of mutant huntingtin inclusions, primary screen, imaging, HeLa Exon1htt(103Q)mCFP, confocal imaging. aggregate imaging; zero = plate's median compound well. inhibition, % at 1.5 µM. hit rate 0.42% among 47,000. AID 853, 2007;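 active means inhibition of aggregate fluorescence above about 70%, also judged a hit by eye on the cell image, limit read from the data, passing the limit was not always enough; inconclusive means no rule stated for this call; inactive means not judged a hit on image review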;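 further: cells exposed to compound for three days before fixation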
ROCK2 blocker – inhibitors of human ROCK2 kinase, primary screen, biochemical, high-throughput, luminescence. Rho-associated protein kinase 2 (Homo sapiens), O75116. purified ROCK2, Kinase-Glo ATP depletion luminescence. inhibition, % at 6 µM. hit rate 0.35% among 60,000. AID 604, 2007;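 active means inhibition above the screen-wide mean inhibition plus 3 SD, cut at about 18% in these data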;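 further: plate controls were DMSO wells for no effect and Y-27632 control wells after no-enzyme background subtraction for full effect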
JNK3 inh – JNK3 kinase activity inhibitors, primary screen, biochemical, human, purified enzyme; HTS; inhibition, % at 8 µM; hit rate 0.61% among 60,000; AID 746, 2007; in the data active means inhibition above about 17%;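 further: 0% = DMSO and 100% = reference inhibitor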
Active calls of the source: *; ? = inconclusive; nt = not tested or not shown.

SMILES	PKA inh	SF-1 act	RORA act	mHtt clearance	ROCK2 blocker	JNK3 inh
CC(=O)c1cc2c(=O)c3cc(C)ccc3oc2nc1C	-9	38	58*	3	1	8
COC(=O)Nc1nc2ccc(C(=O)c3ccccc3)cc2[nH]1	-9	-40	-8	nt	-4	21*
Cc1cc(NC(=O)c2noc3c2CCCCC3)no1	6	39	58*	11	1	-3
COc1ccc(-n2cnc3c(cnn3CCC#N)c2=N)cc1	-2	1	15	-36	1	-1
Cc1cccc(C)c1NS(=O)(=O)c1c(C)[nH]c(=O)[nH]c1=O	1	2	-37	nt	2	-3
CCn1nnc(-c2ccccc2NS(=O)(=O)c2ccc(S(=O)(=O)N(C)C3CCCCC3)cc2)n1	nt	nt	nt	11	nt	nt
COc1ccc(C(=O)Nc2ccc3c(c2)nc2n3CCSC2)cc1	-5	57*	26	11	-5	-7
CCN(CC)c1cccc(OC2=NS(=O)(=O)c3ccccc32)c1	2	-12	-18	21	5	-9
O=C(COC(=O)c1cnccn1)NCc1ccccc1	nt	nt	nt	22	nt	nt
C1CCN(c2c3c(nc4nnnn24)CCCC3)CC1	nt	nt	nt	-20	nt	nt
COc1cc(OC)c(NC2=NCCCCC2)cc1Cl	8	1	-15	nt	6	4
Brc1cccc(-c2n[nH]c(-c3ccccc3)n2)c1	4	65*	83*	-20	1	-5
O=C(Nc1cccc(F)c1)c1ccc2c(c1)OCO2	8	62*	31	18	4	2
COc1ccc(-c2nc(C#N)c(NCC3CCCO3)o2)cc1OC (stereo unspecified)	4	19	53*	nt	5	-14
Brc1ccccc1-c1nc(-c2ccccc2)no1	8	-9	15	-24	0	3
c1csc(-c2csc3nc(CN4CCOCC4)nc(NCc4ccc5c(c4)OCO5)c23)c1	-2	-7	-1	nt	0	2
CCSc1ccc2nnc(-c3ccc(F)cc3)n2n1	-7	2	20	21	-7	0
COC(=O)c1sccc1NC(=O)c1ccc(OC)cc1	6	0	-4	58	6	38*
CCc1ccc2nc(NC(=O)c3cc(C)on3)sc2c1	-12	117*	69*	-3	-7	-14
COc1ccc(C2C(C(=O)NCc3ccco3)CCC(=O)N2c2ccc(OC)cc2)cc1 (stereo unspecified)	-1	-18	-15	nt	2	17*
Cc1ccccc1-c1n[nH]c(=S)o1	-7	8	-7	66	1	27*
COc1ccc2c(Cl)c(C(N)=O)sc2c1	29*	-1	15	nt	50*	18*
CC12CCC(C(=O)NCc3ccc4c(c3)OCO4)(OC1=O)C2(C)C (stereo unspecified)	2	-14	-6	71*	-7	2
O=C(NCC1CCCO1)c1ccc(N2CCCCC2)nc1 (stereo unspecified)	2	12	14	nt	-1	-9
COc1ccc(NC(=O)C2CCCCN2CC(=O)OCc2ccccc2)cc1OC (stereo unspecified)	9	0	9	nt	5	0
SMILES	PKA inh	SF-1 act	RORA act	mHtt clearance	ROCK2 blocker	JNK3 inh
COc1ccc(OC)c(Nc2nc(N)nc(-c3cc4ccccc4o3)n2)c1	2	-5	11	20	4	32*
N#CC1=C(N)c2ccccc2CC12CCCCC2	nt	nt	nt	11	nt	nt
COc1cccc(-n2nc(-c3ccnn3-c3ccc(C)cc3)c(=O)n(C)c2=O)c1	nt	nt	nt	42	nt	nt
CC1=C(C(=O)OCc2ccc3c(c2)OCO3)C(c2ccccc2)NC(=O)N1 (stereo unspecified)	3	-13	-17	74*	8	-7
CC(C)OC(=O)N(C)c1ccc(C(O)(C(F)(F)F)C(F)(F)F)cc1	nt	nt	nt	76*	nt	nt
O=c1c2c3c(sc2nc2n1CCCCC2)CCCC3	8	60*	106*	nt	7	10
COCCOC(=O)c1c(C)oc2ccc(OC(=O)c3ccc4c(c3)OCO4)cc12	5	-3	-17	nt	2	-1
CCCC(=O)N1CCN(c2ccc([N+](=O)[O-])c(NC(C)c3ccccc3)c2)CC1 (stereo unspecified)	nt	nt	nt	3	nt	nt
Cc1cc(C)nc(NS(=O)(=O)c2ccc(NC(=S)NC(=O)CC(C)C)cc2)n1	nt	nt	nt	-25	nt	nt
COc1cccc(C(=O)Nc2ccccc2)c1	nt	nt	nt	-1	nt	nt
Cc1ccc2nc(NC(=O)C3CCCN(S(=O)(=O)c4cnc[nH]4)C3)sc2c1 (stereo unspecified)	4	26	54*	14	4	-1
CCCCn1c(-c2cc(Cl)ccc2OC)n[nH]c1=S	2	-5	-4	nt	2	1
Fc1cccc(Oc2nc3ccccc3n3cccc23)c1	nt	nt	nt	-7	nt	nt
c1ccc(-c2noc(-c3cccc4ccccc34)n2)cc1	6	65*	61*	nt	3	0
Cc1cc(C(=O)NC2=NCCS2)cs1	2	53*	43	nt	0	-4
CC(=NCCCn1ccnc1)C1=C(O)c2ccccc2C1=O	7	0	-1	8	5	29*
CCN=c1scc(C)n1/N=C/c1ccsc1	10	70*	69*	nt	3	-10
CCOC(=O)N=S(=O)(Oc1ccc([N+](=O)[O-])cc1)c1ccc(Cl)cc1 (stereo unspecified)	nt	nt	nt	10	nt	nt
N#Cc1nc(COc2cccc(Cl)c2)oc1NCc1ccco1	8	40	66*	1	6	1
C=CCn1c(=O)/c(=C/c2cc(OC)c(OC)c(OC)c2)s/c1=C(/C#N)c1nc2ccccc2n1C	-1	22	27	nt	nt	nt
COC(=O)c1sccc1NC(=O)CN1CCN(c2ccc(F)cc2)CC1	7	9	-5	nt	5	47*
O=C(Nc1ccc2c(c1)OCO2)c1ccncc1	6	0	6	-25	11	2
Cc1ccc(-n2nnnc2SCn2nnc3ccccc3c2=O)cc1	nt	nt	nt	30	nt	nt
CC(=Nc1cccc(O)c1)c1sc2ccccc2c1O	-1	94*	17	nt	4	-1
COc1ccc(C(=O)c2ccc(OC)c(OC)c2)cc1OC	0	-6	0	26	3	-1
CC(C)c1cc(C(=O)Nc2ccc3c(c2)OCO3)no1	-10	29	20	nt	1	-5
CCn1nnnc1SCC(=O)N1CCCc2ccccc21	nt	nt	nt	11	nt	nt
O=C(c1ccccc1F)N(Cc1ccc2c(c1)OCO2)Cc1cc2cc3c(cc2n2nnnc12)OCO3	nt	nt	nt	29	nt	nt
